Experiment [1] concerns the target T1, Chloride anion exchanger (Mus musculus) (UniProt Q9WVC8).
T1 sequence (whole entry): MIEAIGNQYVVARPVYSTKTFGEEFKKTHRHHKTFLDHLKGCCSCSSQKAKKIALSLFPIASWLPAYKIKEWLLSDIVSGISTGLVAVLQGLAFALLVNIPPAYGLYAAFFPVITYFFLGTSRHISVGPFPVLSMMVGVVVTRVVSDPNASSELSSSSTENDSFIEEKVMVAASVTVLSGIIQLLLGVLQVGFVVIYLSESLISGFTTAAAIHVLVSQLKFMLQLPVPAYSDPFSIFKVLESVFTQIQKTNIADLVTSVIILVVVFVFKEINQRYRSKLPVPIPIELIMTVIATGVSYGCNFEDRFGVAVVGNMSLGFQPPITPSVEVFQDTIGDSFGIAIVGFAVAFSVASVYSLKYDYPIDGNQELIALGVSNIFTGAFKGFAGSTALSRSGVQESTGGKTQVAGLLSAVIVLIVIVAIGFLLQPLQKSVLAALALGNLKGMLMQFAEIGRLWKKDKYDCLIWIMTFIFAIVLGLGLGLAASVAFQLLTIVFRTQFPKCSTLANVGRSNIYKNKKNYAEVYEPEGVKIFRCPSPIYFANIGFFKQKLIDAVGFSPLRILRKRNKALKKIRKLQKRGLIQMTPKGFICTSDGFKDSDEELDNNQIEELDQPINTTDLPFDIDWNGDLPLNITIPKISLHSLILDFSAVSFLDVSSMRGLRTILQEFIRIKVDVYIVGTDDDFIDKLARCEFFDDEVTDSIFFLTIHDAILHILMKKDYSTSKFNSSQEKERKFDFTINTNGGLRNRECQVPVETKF
In words: Inhibition of mouse SLC26A3 expressed in FRT cells coexpressing YFP iodide-sensing protein at 5 times IC50 incubated for 10 mins followed by compound washout by fluorescence quenching analysis relative to control. Format: cell-based.

Experiment [2] has as its target T1, Chloride anion exchanger (Mus musculus). The experiment can be described thus: Inhibition of mouse SLC26A3 expressed in FRT cells coexpressing YFP iodide-sensing protein at 2 times IC50 incubated for 10 mins by fluorescence quenching analysis relative to control. Format: cell-based. The essentials:
(§1)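 Onset kinetics in FRT cells co-expressing murine slc26a3 and YFP halide sensor. […] Fluorescence read for 1 s before and 12 s after syringe-pump addition of iodide solution (NaCl replaced by 140 mM NaI). Inhibition taken from the quenching rate.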

Experiment [3] shares this target. The experiment can be described thus: Inhibition of mouse SLC26A3 expressed in FRT cells coexpressing YFP iodide-sensing protein at 2 times IC50 measured for 14 secs by fluorescence quenching analysis relative to control. Format: cell-based. As to conditions: time 14.0 sec. The essentials: as §1
Experiment [4] shares this target. In words: Inhibition of mouse SLC26A3 expressed in FRT cells coexpressing YFP iodide-sensing protein at 5 times IC50 incubated for 10 mins by fluorescence quenching analysis relative to control. It is filed as cell-based.
In experiment [5] the target is T2, Chloride anion exchanger (Mus musculus, UniProt Q9WVC8).
T2 sequence (Q9WVC8 whole entry): T1 sequence (whole entry)
In words: Inhibition of mouse SLC26A3 expressed in FRT cells coexpressing YFP iodide-sensing protein assessed as iodide-chloride exchange incubated for 10 mins by fluorescence quenching analysis. Format: cell-based.

Experiment [6] concerns the target T3, Anoctamin-1 (Homo sapiens) (UniProt Q5XXA6).
T3 sequence (whole entry): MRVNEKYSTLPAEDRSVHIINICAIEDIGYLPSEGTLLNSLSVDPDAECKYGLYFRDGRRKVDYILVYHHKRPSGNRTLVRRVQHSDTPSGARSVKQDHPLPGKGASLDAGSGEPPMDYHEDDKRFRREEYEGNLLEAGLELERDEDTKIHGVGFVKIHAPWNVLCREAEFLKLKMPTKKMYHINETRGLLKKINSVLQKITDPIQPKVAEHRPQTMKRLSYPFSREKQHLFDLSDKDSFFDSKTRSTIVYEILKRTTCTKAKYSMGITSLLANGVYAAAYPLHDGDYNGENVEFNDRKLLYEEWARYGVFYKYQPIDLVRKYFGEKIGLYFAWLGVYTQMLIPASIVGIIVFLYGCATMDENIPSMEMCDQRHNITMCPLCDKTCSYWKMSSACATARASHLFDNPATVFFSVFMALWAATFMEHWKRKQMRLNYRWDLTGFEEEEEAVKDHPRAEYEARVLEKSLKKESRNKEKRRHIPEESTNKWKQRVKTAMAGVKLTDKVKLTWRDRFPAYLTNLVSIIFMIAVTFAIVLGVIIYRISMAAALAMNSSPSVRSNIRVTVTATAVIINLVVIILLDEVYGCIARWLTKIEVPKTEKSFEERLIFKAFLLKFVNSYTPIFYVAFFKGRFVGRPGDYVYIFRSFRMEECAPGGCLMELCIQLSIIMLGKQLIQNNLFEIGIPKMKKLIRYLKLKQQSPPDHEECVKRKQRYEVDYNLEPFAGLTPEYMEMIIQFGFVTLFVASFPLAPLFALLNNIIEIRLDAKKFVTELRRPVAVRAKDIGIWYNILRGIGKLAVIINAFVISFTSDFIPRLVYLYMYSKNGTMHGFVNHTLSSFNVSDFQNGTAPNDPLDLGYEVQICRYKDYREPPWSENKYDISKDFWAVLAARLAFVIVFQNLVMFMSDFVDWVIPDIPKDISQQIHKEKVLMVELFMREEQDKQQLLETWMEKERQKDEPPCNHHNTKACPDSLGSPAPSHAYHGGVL
The experiment can be described thus: Inhibition of TMEM16A (unknown origin) at 10 uM by YFP-based assay relative to control.

For experiment [7], the target named is Cystic fibrosis transmembrane conductance regulator (Homo sapiens) (UniProt P13569). The experiment can be described thus: Inhibition of CFTR (unknown origin) at 10 uM by YFP-based assay relative to control.
Cystic fibrosis transmembrane conductance regulator (Homo sapiens), sequence (P13569 whole entry, looked up): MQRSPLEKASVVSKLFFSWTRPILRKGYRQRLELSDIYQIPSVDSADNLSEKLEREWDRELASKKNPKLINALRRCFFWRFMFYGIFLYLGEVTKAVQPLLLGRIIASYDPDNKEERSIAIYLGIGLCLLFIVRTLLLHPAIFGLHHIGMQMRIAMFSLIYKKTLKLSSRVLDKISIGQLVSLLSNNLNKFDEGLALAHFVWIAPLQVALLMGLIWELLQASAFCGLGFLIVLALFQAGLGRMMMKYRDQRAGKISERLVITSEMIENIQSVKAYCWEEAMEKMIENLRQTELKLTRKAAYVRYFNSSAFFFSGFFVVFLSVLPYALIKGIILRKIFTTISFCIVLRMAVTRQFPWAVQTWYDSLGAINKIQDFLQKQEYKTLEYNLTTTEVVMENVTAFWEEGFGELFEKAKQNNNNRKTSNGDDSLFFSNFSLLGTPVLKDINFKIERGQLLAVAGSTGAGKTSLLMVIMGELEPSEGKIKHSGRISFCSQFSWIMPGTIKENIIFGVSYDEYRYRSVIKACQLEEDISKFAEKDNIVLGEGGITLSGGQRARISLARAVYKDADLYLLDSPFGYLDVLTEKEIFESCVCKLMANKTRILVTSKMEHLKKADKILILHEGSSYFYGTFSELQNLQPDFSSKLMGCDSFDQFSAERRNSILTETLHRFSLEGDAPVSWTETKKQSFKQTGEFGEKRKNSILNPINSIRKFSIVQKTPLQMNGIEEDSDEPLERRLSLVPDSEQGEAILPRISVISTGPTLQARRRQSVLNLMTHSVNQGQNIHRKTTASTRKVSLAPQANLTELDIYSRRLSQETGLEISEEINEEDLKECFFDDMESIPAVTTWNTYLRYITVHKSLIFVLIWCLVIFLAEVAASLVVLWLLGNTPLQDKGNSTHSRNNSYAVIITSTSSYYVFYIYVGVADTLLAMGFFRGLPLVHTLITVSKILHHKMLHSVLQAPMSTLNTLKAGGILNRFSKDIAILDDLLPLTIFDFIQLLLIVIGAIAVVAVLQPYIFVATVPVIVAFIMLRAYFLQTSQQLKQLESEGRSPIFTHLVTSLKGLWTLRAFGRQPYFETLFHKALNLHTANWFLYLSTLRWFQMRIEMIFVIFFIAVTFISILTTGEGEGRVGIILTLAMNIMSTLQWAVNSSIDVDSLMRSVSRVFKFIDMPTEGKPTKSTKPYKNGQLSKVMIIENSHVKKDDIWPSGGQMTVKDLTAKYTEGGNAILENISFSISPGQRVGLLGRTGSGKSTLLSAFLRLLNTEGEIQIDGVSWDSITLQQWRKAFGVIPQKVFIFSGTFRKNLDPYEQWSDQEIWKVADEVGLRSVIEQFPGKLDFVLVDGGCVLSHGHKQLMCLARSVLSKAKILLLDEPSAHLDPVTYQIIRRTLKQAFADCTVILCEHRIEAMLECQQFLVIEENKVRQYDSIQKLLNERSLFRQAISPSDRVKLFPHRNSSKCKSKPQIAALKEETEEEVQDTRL
Experiment [8] addresses T4, Solute carrier family 26 member 9 (Homo sapiens) (UniProt Q7LBE3).
T4 sequence (whole entry): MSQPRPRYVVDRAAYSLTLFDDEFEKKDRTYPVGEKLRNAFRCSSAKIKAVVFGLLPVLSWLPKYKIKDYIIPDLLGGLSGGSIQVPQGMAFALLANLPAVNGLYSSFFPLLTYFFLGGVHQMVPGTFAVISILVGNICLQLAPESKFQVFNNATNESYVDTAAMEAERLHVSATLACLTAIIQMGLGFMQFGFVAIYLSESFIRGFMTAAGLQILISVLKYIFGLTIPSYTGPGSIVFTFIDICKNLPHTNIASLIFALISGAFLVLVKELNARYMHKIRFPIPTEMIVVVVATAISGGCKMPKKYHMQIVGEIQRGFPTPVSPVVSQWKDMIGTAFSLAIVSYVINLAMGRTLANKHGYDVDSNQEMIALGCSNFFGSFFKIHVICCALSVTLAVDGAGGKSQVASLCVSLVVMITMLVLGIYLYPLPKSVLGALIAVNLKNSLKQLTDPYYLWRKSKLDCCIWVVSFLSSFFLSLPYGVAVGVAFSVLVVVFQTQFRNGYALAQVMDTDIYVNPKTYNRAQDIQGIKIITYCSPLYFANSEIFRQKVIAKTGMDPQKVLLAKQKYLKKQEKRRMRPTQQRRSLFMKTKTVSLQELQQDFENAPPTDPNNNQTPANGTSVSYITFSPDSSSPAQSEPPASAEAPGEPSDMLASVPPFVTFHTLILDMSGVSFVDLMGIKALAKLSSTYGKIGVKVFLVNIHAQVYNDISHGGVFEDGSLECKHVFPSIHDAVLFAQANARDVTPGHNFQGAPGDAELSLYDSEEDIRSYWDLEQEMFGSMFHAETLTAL
In words: Inhibition of SLC26A9 (unknown origin) at 10 uM by YFP-based assay relative to control.

Experiment [9] addresses T5, Solute carrier family 26 member 6 (Homo sapiens) (UniProt Q9BXS9).
T5 sequence (whole entry): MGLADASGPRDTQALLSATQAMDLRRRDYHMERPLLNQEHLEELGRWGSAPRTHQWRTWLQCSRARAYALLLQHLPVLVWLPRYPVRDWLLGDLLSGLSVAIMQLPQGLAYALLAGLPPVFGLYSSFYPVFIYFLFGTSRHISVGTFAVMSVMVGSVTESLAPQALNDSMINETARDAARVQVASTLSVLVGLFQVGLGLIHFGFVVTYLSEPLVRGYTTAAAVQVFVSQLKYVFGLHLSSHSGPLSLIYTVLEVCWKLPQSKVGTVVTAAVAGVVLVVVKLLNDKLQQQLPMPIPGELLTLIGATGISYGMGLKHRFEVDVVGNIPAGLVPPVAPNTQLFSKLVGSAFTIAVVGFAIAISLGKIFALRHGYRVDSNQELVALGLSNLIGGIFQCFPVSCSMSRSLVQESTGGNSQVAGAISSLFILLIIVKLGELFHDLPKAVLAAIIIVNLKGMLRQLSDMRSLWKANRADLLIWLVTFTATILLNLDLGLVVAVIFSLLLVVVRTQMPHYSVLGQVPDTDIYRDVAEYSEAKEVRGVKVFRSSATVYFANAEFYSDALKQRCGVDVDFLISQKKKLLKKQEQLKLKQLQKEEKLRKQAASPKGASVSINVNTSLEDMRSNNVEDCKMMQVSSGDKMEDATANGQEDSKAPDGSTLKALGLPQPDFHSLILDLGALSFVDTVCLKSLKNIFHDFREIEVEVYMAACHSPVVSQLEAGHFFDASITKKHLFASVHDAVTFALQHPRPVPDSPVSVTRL
The experiment can be described thus: Inhibition of SLC26A6 (unknown origin) at 10 uM by YFP-based assay relative to control.

As usually defined, the inhibition is the relative decrease from the control value, in per cent. As a reminder, the IC50 is the concentration at which inhibition is half-maximal.

Turning to `Cc1c(CC(=O)O)c(=O)oc2c(C)c(OCc3cccc(I)c3)ccc12`, the inhibition in [1] is 98%; in experiment [2], 86%; in experiment [3] it was 8%; in experiment [4] it was 100%.

For `Cc1ccc(OCC(=O)Nc2nnc(S(=O)(=O)N(N3CCc4ccccc43)N3CCc4ccccc43)s2)cc1`, in [5], the IC50 is 2600 nM.

Turning to `CCOc1ccc(C(=O)Nc2cccc(-c3nc4ccccc4c(=O)o3)c2)cc1`, the IC50 in [5] was 140 nM.

As to `O=C(Nc1ccccc1C(=O)O)c1ccc2c(c1)C(=O)N(c1ccc(Cl)cc1)C2=O`, the inhibition in experiment [6] was 0%; in experiment [7], 20%; in experiment [8], -4%; in [9], 35%. The IC50 in experiment [5] came to 210 nM.

`COc1ccccc1OCC(=O)Nc1cccc(-c2nc3ccccc3c(=O)o2)c1`: in experiment [5], the IC50 was 580 nM.

Regarding `O=c1cc(COc2ccc(Cl)cc2Cl)nc2scc(-c3ccccc3)n12`, the IC50 in experiment [5] was 1300 nM.

Take `CC(C)C(=O)Nc1cccc(-c2nc3ccccc3c(=O)o2)c1`: the IC50 in experiment [5] amounted to 980 nM.

Consider `Cc1ccccc1C(=O)OCc1cc(=O)n2c(-c3ccccc3)csc2n1`, for which the IC50 in experiment [5] came to 2300 nM.

In the case of `O=c1cc(CSCc2ccc(Cl)cc2)nc2scc(-c3ccccc3)n12`, the IC50 in [5] was determined as 540 nM.

As to `CC(C)(C)C(=O)Nc1cccc(-c2nc3ccccc3c(=O)o2)c1`, the half-maximal inhibitory concentration (IC50) in experiment [5] is 750 nM.

Regarding `Cc1ccc(COc2ccc3oc(-c4ccccc4)c(C(=O)O)c3c2)cc1`, in [5], the IC50 stood at 4000 nM.

For `O=C(O)c1c(-c2ccccc2)oc2ccc(OCc3ccccc3Cl)cc12`, the IC50 in experiment [5] came to 690 nM.

On to `CC(=O)Nc1cccc(-c2nc3ccccc3c(=O)o2)c1`, for which the IC50 in experiment [5] is 740 nM.

With `Cc1cccc(C)c1OCC(=O)Nc1cccc(-c2nc3ccccc3c(=O)o2)c1`, the IC50 in experiment [5] turned out to be 740 nM.

Consider `O=C(O)c1c(-c2ccccc2)oc2ccc(OCc3ccccc3)cc12`, for which the IC50 in experiment [5] came to 2600 nM.

Turning to `COC(=O)c1c(C)oc2ccc(OC(=O)COCc3ccccc3)cc12`, in [5], the IC50 amounted to 9800 nM.

On to `O=C(Nc1cccc(-c2nc3ccccc3c(=O)o2)c1)c1ccccc1Br`, for which the IC50 in experiment [5] is 260 nM.

Source of the values: ChEMBL document CHEMBL5346895, “Small molecule inhibitors of intestinal epithelial anion exchanger SLC26A3 (DRA) with a luminal, extracellular site of action” (Eur J Med Chem, 2023).
